Published values of several laboratories.
Compare with care: the assays were run in different laboratories.
Target: Dual specificity protein kinase CLK4 (CLK4, Homo sapiens, UniProt Q9HAZ1)

`CC1=C(C#N)C(c2ccc3c(c2)c(NC(=O)c2ccccc2C)nn3C)C(C#N)=C(C)N1` has a remaining binding of 76% (cell-free assay, competition with immobilised ligand; 1 µM).
For `COc1cnc(Nc2cccc(S(N)(=O)=O)c2)nc1N1CCN(c2ccccc2)C(=O)C1`, the remaining binding was 93% (binding, competition with immobilised ligand; 1 µM).
`O=C(c1ccc(Nc2ncc(Cl)c(-c3ccc(Cl)s3)n2)cc1)N1CCC(N2CCCC2)CC1` gave a remaining binding of 2.1% (binding, competition with immobilised ligand; 1 µM).
`N[C@H]1CCN(c2nccc(-c3cnn4ncccc34)n2)C1` has a remaining binding of 22% (binding; 1 µM).
For `O=C(NCCCC1CCCCC1)c1ccc(CNC(=O)c2cnn(-c3ccccc3)c2C(F)(F)F)cc1`, the remaining binding was 100% (cell-free assay, competition with immobilised ligand; 0.1 µM).
With `F[C@@H]1CCN(c2nccc(-c3cnn4ncccc34)n2)C1` the remaining binding was 60% (binding; 1 µM).
`Cc1nc(N2CC[C@@H](O)C2)ncc1-c1cc(C(F)(F)F)cc2[nH]ncc12` gave a remaining binding of 92% (binding, competition with immobilised ligand; 1 µM).
The remaining binding of `C=CC(=O)N1CCC(C(=O)NCC(=O)N2CCN(c3nc(-c4cnc(N)nc4C(F)F)nc(N4CCOCC4)n3)CC2)CC1` is reported as 100% (binding, competition with immobilised ligand; 1 µM).
For `CNC(=O)[C@@H]1CC[C@@H](n2c(-c3ccc4cnccc4c3)nc3ccc(C(=O)NCc4cccc(C(N)=O)c4)cc32)C1`, the remaining binding was 100% (binding, competition with immobilised ligand; 1 µM).
With `CN(C)c1ncc(F)c(-c2cnn3ncccc23)n1` the remaining binding was 61% (binding; 1 µM).
With `FC(F)(F)Oc1cccc(-c2cnc3ccc(-c4ccncc4)nn23)c1` the remaining binding was 7.8% (cell-free assay, competition with immobilised ligand; 5 µM).
For `COc1ncc2cc3ccccc3nc2c1C#N`, the remaining binding was 86% (cell-free assay, competition with immobilised ligand; 5 µM).
The remaining binding of `c1cnn2ncc(-c3ccnc(N4CCC45COC5)n3)c2c1` is reported as 6.2% (binding; 1 µM).
`O=C(N1CCS(=O)(=O)CC1)N1C[C@H](c2ccc(OC(F)(F)F)cc2)C[C@H](c2nc(C3CC3)no2)C1` gave a remaining binding of 100% (cell-free assay, competition with immobilised ligand; 1 µM).
`O=C(NCC1CCOCC1)c1n[nH]cc1NC(=O)c1c(F)cccc1F` has a remaining binding of 32% (binding, competition with immobilised ligand; 1 µM).
With `O=C(NCCCN1CCOCC1)c1ccc(Nc2nccc(-c3cc4ccccc4s3)n2)cc1` the remaining binding was 11% (binding, competition with immobilised ligand; 1 µM).
For `Cc1c(NC(=O)c2cc(C(N)=O)nc3cc(F)ccc23)c(C(F)(F)F)nn1Cc1ccc(C(C)(C)C)cc1`, the remaining binding was 100% (cell-free assay, competition with immobilised ligand; 1 µM).
`Cc1cnc(Nc2ccc(C(=O)N3CCC(N4CCCC4)CC3)cc2)nc1-c1cc2ccccc2s1` has a remaining binding of 11% (binding, competition with immobilised ligand; 1 µM).
For `Cc1c(C(=O)O)cc(-c2ccc(C3CCNCC3)cc2)c2ccc(-c3ccc(C(F)(F)F)cc3)cc12`, the remaining binding was 100% (binding, competition with immobilised ligand; 1 µM).
`C[C@@H]1CCN(c2nccc(-c3cnn4ncccc34)n2)C1` has a remaining binding of 12% (binding; 1 µM).
The remaining binding of `Cc1noc([C@H]2C[C@@H](c3ccc(C(F)(F)F)cc3)CN(C(=O)N3CCS(=O)(=O)C3)C2)n1` is reported as 83% (cell-free assay, competition with immobilised ligand; 1 µM).
`CC1CCCN1c1nccc(-c2cnn3ncccc23)n1` (stereo not shown) gave a remaining binding of 55% (binding; 1 µM).
